This note sets out measurements from ChEMBL document CHEMBL5046323, “Discovery of Phospholipase D Inhibitors with Improved Drug-like Properties and Central Nervous System Penetrance” (ACS Med Chem Lett, 2022).

One series addresses Phospholipase D2 (Homo sapiens, UniProt O14939). Put plainly: Inhibition of PLD2 (unknown origin) expressed in human HEK cells by immunoprecipitation. The series is classed as cell-based. Put shortly:
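PLD1 or PLD2 immunoprecipitated from HEK-293 cell lysates and captured on plate with an antibody (ELISA format); 08:0 phosphatidylcholine substrate; released choline detected by Amplex Red readout.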

A short description of series [1]: Microsomal stability in human liver microsomes assessed as intrinsic clearance. Conditions: read-out: CLH. Type of series: ADME, Microsome. Put shortly:
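Intrinsic clearance (CLint) determined in rat or human liver microsomes.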
(In general: Liver microsomes are a subcellular fraction often used to study metabolism.)

Series [2] can be described thus: Clearance in iv dosed rat administered as cassette dose. Type of series: ADME, organism-based. The following applies: in vivo. In a few lines: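 Rat IV clearance from cassette dosing; unbound clearance calculated as CL/fu.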
The subject of a further series is BCRP. Put plainly: Efflux ratio of apparent permeability from basolateral to apical side over apical to basolateral side in dog MDCK-BCRP cells. The series is classed as ADME, cell-based, Canis lupus familiaris.
A further series addresses T1, Cytochrome P450 1A2 (Homo sapiens, UniProt P05177).
T1 sequence (P05177 whole entry): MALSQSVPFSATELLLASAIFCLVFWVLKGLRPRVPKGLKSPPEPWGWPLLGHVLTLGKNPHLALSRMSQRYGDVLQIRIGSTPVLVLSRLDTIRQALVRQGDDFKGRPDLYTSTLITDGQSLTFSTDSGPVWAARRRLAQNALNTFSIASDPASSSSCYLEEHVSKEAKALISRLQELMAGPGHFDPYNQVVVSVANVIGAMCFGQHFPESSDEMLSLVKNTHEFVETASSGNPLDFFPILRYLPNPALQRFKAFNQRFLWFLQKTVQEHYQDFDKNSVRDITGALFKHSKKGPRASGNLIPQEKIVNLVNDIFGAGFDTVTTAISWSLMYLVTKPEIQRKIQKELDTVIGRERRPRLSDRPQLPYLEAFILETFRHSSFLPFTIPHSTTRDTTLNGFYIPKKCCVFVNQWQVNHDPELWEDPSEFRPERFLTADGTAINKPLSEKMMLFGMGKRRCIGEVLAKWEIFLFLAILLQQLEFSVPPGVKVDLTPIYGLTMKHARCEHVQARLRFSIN
Put plainly: Inhibition of CYP1A2 (unknown origin). Type of series: ADME.

Another series has as its target T2, Cytochrome P450 2B6 (Homo sapiens, UniProt P20813).
T2 sequence (P20813 whole entry): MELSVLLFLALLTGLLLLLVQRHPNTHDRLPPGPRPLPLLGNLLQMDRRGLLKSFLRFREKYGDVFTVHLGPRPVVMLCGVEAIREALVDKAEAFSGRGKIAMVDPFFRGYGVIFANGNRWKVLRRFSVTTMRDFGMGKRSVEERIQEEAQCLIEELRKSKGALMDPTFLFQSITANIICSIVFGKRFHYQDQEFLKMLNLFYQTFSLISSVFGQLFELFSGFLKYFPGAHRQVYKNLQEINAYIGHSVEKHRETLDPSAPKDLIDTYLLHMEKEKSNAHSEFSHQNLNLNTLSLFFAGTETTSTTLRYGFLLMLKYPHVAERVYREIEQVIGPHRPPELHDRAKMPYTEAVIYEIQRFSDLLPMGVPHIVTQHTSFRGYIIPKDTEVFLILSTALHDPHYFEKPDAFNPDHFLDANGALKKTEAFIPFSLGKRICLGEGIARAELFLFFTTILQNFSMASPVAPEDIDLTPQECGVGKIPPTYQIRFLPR
Put plainly: Inhibition of CYP2B6 (unknown origin). The series is classed as ADME.

In a further series the target is Cytochrome P450 2D6 (Homo sapiens, UniProt P10635). Put plainly: Inhibition of CYP2D6 (unknown origin). The series is classed as ADME.
Chain of Cytochrome P450 2D6 (P10635 whole entry): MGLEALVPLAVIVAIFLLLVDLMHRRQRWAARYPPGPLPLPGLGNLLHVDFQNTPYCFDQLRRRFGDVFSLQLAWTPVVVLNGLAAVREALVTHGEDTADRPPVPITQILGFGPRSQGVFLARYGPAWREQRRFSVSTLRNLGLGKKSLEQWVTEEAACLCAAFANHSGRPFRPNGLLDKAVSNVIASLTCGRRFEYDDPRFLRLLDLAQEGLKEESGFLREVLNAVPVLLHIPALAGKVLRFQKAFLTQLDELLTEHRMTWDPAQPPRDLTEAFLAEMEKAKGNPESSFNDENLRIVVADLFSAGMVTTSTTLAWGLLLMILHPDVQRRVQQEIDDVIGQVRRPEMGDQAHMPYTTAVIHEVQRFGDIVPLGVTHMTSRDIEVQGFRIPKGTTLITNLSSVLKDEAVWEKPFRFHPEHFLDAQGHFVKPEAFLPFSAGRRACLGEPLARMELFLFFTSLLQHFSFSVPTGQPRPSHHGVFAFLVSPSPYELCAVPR
The next series has as its target Cytochrome P450 2C9 (Homo sapiens, UniProt P11712). Put plainly: Inhibition of CYP2C9 (unknown origin). The series is classed as ADME.
The target in a further series is Cytochrome P450 3A4 (Homo sapiens, UniProt P08684). Put plainly: Inhibition of CYP3A4 (unknown origin). The series is classed as ADME.
Chain of Cytochrome P450 3A4 (P08684 whole entry): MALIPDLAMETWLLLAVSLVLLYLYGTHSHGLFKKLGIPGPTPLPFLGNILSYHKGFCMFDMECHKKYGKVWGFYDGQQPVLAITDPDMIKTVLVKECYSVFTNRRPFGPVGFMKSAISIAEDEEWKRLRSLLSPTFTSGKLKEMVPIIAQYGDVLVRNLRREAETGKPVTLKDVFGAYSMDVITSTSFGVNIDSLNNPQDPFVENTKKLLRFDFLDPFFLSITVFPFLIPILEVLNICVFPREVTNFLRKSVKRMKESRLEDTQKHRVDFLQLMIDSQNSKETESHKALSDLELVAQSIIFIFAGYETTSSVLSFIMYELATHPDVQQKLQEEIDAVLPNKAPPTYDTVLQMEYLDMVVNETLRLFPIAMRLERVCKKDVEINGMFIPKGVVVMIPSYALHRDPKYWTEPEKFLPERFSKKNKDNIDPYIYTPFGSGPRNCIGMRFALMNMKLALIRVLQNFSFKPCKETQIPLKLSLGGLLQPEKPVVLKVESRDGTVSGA
Series [3] addresses Voltage-gated inwardly rectifying potassium channel KCNH2 (Homo sapiens, UniProt Q12809). Put plainly: Inhibition of human ERG. The series is classed as toxicity.
Series [4] in a line: Plasma protein binding in rat assessed as unbound fraction. Type of series: ADME, cell-free.
The nature of series [5]: Plasma protein binding in sc dosed C57BL/6 mouse by LC-MS/MS analysis. The series is classed as ADME, organism-based. Conditions: in vivo.
Series [6] is described as follows: Drug concentration in sc dosed C57BL/6 mouse liver measured after 30 mins by LC-FTICR-MS analysis. Type of series: ADME, organism-based. Conditions: read-out: Ct. Put shortly: (§1)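 Mice dosed subcutaneously at 10 mg/kg 15, 30 or 60 min before injection of 1-butanol-d10; tissues (liver, brain) collected 15 min after butanol injection for compound levels.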
Series [7] is described as follows: Drug concentration in sc dosed C57BL/6 mouse brain measured after 30 mins by LC-FTICR-MS analysis. The series is classed as ADME, organism-based. Conditions: read-out: Ct. In a few lines:
as §1

Series [8] in a line: Drug concentration in sc dosed C57BL/6 mouse brain measured after 60 mins by LC-FTICR-MS analysis. The following applies: read-out: Ct. Type of series: ADME, organism-based. Put shortly: as §1
A short description of series [9]: Unbound brain concentration in sc dosed C57BL/6 mouse measured after 15 mins by LC-FTICR-MS analysis. The series is classed as ADME, organism-based. The following applies: in vivo, 0.25 h. Put shortly:
as §1

A short description of series [10]: Unbound brain concentration in sc dosed C57BL/6 mouse measured after 30 mins by LC-FTICR-MS analysis. The following applies: in vivo, 0.5 h. Type of series: ADME, organism-based. Put shortly: as §1
Series [11] can be described thus: Unbound brain concentration in sc dosed C57BL/6 mouse measured after 60 mins by LC-FTICR-MS analysis. The series is classed as ADME, organism-based. Conditions: in vivo, 1 h. Put shortly:
as §1

Series [12] can be described thus: Oral bioavailability in rat. The series is classed as ADME, organism-based. The following applies: in vivo. In a few lines:
(§2)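 Rat oral PK, average of two experiments with n = 3 rats each; formulation HPMC/Tween.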

Series [13] is described as follows: Tmax in po dosed rat. Type of series: ADME, organism-based. Conditions: in vivo. In a few lines: as §2
Series [14] is described as follows: Apparent permeability in dog MDCK cells with low MDR1 expression.

Chain of Voltage-gated inwardly rectifying potassium channel KCNH2 (Q12809 whole entry): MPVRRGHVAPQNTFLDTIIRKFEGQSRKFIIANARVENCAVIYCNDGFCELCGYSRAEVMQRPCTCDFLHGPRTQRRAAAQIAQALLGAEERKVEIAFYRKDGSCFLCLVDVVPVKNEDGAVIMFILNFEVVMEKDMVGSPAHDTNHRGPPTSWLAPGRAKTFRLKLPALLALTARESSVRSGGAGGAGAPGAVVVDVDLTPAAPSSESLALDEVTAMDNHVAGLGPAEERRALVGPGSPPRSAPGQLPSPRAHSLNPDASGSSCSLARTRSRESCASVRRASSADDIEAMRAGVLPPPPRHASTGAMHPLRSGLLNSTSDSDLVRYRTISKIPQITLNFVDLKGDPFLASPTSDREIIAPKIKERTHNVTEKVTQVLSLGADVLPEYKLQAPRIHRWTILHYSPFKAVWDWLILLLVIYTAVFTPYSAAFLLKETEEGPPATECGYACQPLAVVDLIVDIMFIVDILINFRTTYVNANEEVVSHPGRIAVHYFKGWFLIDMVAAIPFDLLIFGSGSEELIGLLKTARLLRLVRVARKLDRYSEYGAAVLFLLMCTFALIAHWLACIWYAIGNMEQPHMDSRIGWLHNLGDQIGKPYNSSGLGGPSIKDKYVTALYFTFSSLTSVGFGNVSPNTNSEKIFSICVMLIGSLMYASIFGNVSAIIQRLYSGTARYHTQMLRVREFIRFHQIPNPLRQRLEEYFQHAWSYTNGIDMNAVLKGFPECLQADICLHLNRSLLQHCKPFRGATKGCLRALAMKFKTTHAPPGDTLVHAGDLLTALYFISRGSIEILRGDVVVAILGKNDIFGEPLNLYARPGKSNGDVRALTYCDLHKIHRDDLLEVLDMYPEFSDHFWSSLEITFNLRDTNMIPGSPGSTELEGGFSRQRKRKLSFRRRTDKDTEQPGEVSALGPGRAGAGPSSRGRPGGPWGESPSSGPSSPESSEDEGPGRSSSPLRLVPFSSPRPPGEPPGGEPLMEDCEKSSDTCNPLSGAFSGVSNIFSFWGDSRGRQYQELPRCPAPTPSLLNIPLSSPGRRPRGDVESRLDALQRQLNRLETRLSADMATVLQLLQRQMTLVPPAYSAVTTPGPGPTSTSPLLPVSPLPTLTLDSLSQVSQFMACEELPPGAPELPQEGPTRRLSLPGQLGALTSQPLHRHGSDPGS
Chain of Cytochrome P450 2C9 (P11712 whole entry): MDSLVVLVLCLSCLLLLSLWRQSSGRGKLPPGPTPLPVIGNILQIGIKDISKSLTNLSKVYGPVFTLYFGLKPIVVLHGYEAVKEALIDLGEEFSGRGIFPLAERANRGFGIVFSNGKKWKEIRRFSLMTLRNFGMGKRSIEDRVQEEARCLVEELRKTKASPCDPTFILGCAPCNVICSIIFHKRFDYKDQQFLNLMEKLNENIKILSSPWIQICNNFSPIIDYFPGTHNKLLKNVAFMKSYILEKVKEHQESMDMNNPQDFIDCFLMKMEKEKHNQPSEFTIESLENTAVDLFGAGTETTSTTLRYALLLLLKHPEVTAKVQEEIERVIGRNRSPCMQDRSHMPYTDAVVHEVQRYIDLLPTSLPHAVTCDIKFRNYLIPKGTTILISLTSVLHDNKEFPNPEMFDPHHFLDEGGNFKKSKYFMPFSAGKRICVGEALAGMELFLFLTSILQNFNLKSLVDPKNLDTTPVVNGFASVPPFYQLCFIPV
Chain of Phospholipase D2 (O14939 whole entry): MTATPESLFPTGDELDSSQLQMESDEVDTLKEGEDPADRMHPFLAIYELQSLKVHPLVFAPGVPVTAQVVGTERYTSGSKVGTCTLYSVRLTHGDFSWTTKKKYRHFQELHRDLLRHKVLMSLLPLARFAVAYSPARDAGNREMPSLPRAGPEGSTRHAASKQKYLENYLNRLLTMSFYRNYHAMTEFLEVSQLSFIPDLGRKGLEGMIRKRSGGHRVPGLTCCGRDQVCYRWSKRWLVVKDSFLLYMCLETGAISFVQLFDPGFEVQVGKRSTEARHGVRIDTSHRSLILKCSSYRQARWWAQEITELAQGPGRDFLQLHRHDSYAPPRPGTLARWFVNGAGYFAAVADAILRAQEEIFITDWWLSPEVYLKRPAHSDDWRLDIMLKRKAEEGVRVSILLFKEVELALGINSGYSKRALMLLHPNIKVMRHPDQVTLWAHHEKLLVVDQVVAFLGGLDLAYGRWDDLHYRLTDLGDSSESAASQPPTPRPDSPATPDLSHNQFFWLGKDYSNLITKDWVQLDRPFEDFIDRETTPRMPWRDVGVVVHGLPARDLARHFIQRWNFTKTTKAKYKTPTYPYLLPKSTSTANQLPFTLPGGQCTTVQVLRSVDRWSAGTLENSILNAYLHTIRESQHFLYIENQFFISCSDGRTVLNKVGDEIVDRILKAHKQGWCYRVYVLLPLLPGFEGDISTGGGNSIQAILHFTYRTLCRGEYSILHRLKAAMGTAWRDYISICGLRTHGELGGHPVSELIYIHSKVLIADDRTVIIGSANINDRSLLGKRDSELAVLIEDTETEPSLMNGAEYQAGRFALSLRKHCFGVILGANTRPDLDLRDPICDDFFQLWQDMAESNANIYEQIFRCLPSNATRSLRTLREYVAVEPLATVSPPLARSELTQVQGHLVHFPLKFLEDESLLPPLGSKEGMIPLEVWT

By IC50 is commonly meant the concentration at which inhibition is half-maximal. Read a low IC50 as greater potency in that assay. As a reminder, the clearance is the volume of plasma or blood freed of the substance per unit of time. Low readings indicate a low capacity for elimination, high ones a high capacity for elimination. For orientation: efflux ratio means the permeability from basolateral to apical divided by that in the opposite direction, in the common usage. Broadly, the bioavailability is dose-corrected exposure relative to a reference, in per cent. Lower therefore signals poor availability. By Tmax is commonly meant the time from dosing to the highest level. What is called Papp is a coefficient for how fast a substance crosses the barrier. On to `C[C@@H]1CN(C(=O)[C@H](C)N2CCC(n3c(=O)[nH]c4ccccc43)CC2)C[C@@H](C)N1`, for which the IC50 on Phospholipase D2 is 0.23 µM; against Cytochrome P450 1A2 it was > 10 µM; against Cytochrome P450 2B6 it was > 10 µM; against Cytochrome P450 2D6, > 10 µM; at Cytochrome P450 2C9 it was > 10 µM; at Cytochrome P450 3A4, > 10 µM. In series [3], the IC50 was > 30 µM. In addition, the CLint scaled in series [1] was determined as 6 mL/min/kg. Also, the clearance in series [2] came out at 28 mL/min/kg. Besides, the efflux ratio in the series with BCRP was 1.2. Besides, in [4], the Fu stood at 10.8%. Besides, the PPB in series [5] worked out at 17.2%. Further, the concentration at 0.5 h turned out to be 7160 ng/g in series [6] and 109 ng/g in series [7]. For the same molecule, the concentration at 1 h in [8] was 117 ng/g. Moreover, the entries for the “Drug uptake(free)” value in [9], in series [10] and in series [11] were 38.1 nM, 49.5 nM and 53.2 nM, respectively. Also, the bioavailability in [12] was 21%. Moreover, the Tmax in series [13] came to 3 h. Further, the Papp in [14] is 5.1 ×10⁻⁶ cm/s.
